ED50, Activity and Kd data for 5 compounds are collected here from ChEMBL document CHEMBL1156450, “Naloxone acts as a potent analgesic in transgenic mouse models of sickle cell anemia” (Proc Natl Acad Sci U S A, 2007).

Assay [1] has as its system Mus musculus. In words: Antinociceptive effect in sc dosed sickle cell anemic NY1DD transgenic mouse after 60 mins by heat tail flick test. The class given is functional. To be noted: 1 h. The method in brief:
(§1)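 Male mice aged 10–12 weeks, housed on a 12-h light/dark cycle. Radiant heat was aimed at the dorsal tail and the latency to flick was recorded. Dosing volumes were 5 μl per mouse for i.c.v. and i.t. and 10 ml/kg for s.c. At least three groups of 8–10 mice per paradigm; each mouse was used once. ED50 with 95% confidence intervals came from a parallel line assay.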
For orientation: In hot-plate and tail-flick tests a longer latency is read as antinociception.

For assay [2], the system named is Mus musculus. In words: Antinociceptive effect in intrathecally dosed C57BL/6J mouse after 10 mins by heat tail flick test. The assay is classed as functional. An outline of the steps:
as §1

Assay [3] relates to Mus musculus. As to the kind of experiment: Antinociceptive effect in […] dosed sickle cell anemic NY1DD transgenic mouse after 10 mins by heat tail flick test. The assay is classed as functional.
The test system of assay [4] is Mus musculus. As to the kind of experiment: Antinociceptive effect in icv dosed sickle cell anemic NY1DD transgenic mouse after 10 mins by heat tail flick test. The class given is functional. The method in brief: as §1
Assay [5] deals with Mus musculus. In words: Antinociceptive effect in sc dosed C57BL/6J mouse after 60 mins by heat tail flick test. The settings on record: 1 h.
The subject of assay [6] is Mus musculus. As to the kind of experiment: Antinociceptive effect in icv dosed C57BL/6J mouse after 10 mins by heat tail flick test. The class given is functional. An outline of the steps: as §1
For assay [7], the species on record is Mus musculus. As to the kind of experiment: Decrease in analgesic activity in CCL5 pretreated C57BL/6J mouse. The assay is classed as functional, organism-based. An outline of the steps: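 C57BL/6J mice were pretreated i.c.v. with murine RANTES (CCL5) at two doses 20 min before i.c.v. morphine, then tested by radiant heat tail-flick. The antagonist ED50 of RANTES was given with a 95% confidence interval. For reversal, 50 ng Met-RANTES per mouse was given 2 h before RANTES.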

The species entered for assay [8] is Mus musculus. In words: Down-regulation of CCR5 mRNA expression in sickle cell anemic NY1DD transgenic mouse. The class given is functional, organism-based. An outline of the steps:
(§2)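 C57BL/6J and NY1DD mice received 25 pmol per mouse of drug or 0.9% saline (5 μl). Brains were removed 10 min later, frozen in liquid N2 and used for RNA isolation and cDNA microarray hybridization (control RNA labeled with Cy3-dCTP; 42°C for 16 h).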

For assay [9], the system named is Mus musculus. As to the kind of experiment: Reduction of analgesic activity in NY1DD transgenic mouse pretreated with Met-RANTES 2 hrs before drug administration. The class given is functional, organism-based. The method in brief: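 NY1DD mice received Met-RANTES at 50 ng per mouse 2 h before the test drug. Analgesia was measured by radiant heat tail-flick.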

Assay [10] relates to Mus musculus. As to the kind of experiment: Antinociceptive effect in icv dosed sickle cell anemic hBERK1 transgenic mouse after 10 mins by heat tail flick test. The assay is classed as functional. An outline of the steps:
as §1

Assay [11] addresses T1, C-C chemokine receptor type 5 (Mus musculus, UniProt P51682). In words: Binding affinity to CCR5 in C57BL/6J mouse brain membrane. The assay is classed as cell membranes.
Assay [12] addresses T1, C-C chemokine receptor type 5. As to the kind of experiment: Binding affinity to CCR5 in NY1DD transgenic mouse brain membrane. The assay is classed as tissue-based. The method in brief:
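[3H]Naloxone saturation binding on pooled brains (cerebellum removed) from three mice. Tissue was homogenized in ice-cold Hepes pH 7.4, washed repeatedly with a 90-min ice step to deplete endogenous opiates, and used as a 2% suspension. Incubation was 90 min at room temperature; nonspecific binding was defined with 10 μM naloxone. Samples were filtered on PEI-soaked GF/C and counted by scintillation. Kd came from global fitting. Triplicates; 2–3 experiments, mean ± SEM.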

The species named for assay [13] is Mus musculus. In words: Down-regulation of CCR5 mRNA expression in C57BL/6J mouse. The assay is classed as functional, organism-based. An outline of the steps: as §2
Assay [14] concerns Mus musculus. In words: Antinociceptive effect in NY1DD transgenic mouse assessed as partial agonist response at 8 nmol, icv by heat tail flick test. The assay is classed as functional.
The species entered for assay [15] is Mus musculus. As to the kind of experiment: Antinociceptive effect in NY1DD transgenic mouse assessed as partial agonist response at 2.5 nmol by heat tail flick test. The assay is classed as functional.
Assay [16] concerns Mus musculus. As to the kind of experiment: Antinociceptive effect in icv dosed NY1DD transgenic mouse after 1 hr by heat tail flick test. The class given is functional. An outline of the steps: as §1
In assay [17] the test system is Mus musculus. As to the kind of experiment: Antinociceptive effect in intrathecally dosed NY1DD transgenic mouse after 6 hrs by heat tail flick test. The assay is classed as functional. An outline of the steps: as §1

pKd: −log10 of the molar value. The source made the active and inactive calls. No cut-off for these calls is given here.

T1 sequence (P51682 whole entry): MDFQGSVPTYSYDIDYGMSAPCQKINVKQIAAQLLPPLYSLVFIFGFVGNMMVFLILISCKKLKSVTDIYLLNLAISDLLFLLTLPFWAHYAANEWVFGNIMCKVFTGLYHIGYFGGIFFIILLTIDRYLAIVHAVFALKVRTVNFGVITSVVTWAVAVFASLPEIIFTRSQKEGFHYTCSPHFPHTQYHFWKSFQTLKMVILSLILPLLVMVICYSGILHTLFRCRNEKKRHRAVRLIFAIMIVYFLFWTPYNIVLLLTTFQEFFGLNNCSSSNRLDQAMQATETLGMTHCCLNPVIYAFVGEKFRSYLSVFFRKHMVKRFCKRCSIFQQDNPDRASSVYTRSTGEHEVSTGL

`CN1CC[C@]23c4c5ccc(O)c4O[C@H]2[C@@H](O)C=C[C@H]3[C@H]1C5` [MORPHINE]: the ED50 was 2.36 µmol/kg with Mus musculus [1]; 0.088 nmol in the assay on Mus musculus [2]; 0.085 nmol in the assay on Mus musculus [3]; 3.95 nmol with Mus musculus [4]; 6.47 µmol/kg in the assay with Mus musculus [5]; 2.7 nmol in the assay with Mus musculus [6]. The outcome in the assay filed under Mus musculus [7] was Active.
For orientation: pKd means the negative decadic logarithm of the Kd, by convention in mol/L. Read a low pKd as a high Kd. `C=CCN1CC[C@]23c4c5ccc(O)c4O[C@H]2C(=O)CC[C@@]3(O)[C@H]1C5` [NALOXONE]: the result in the assay filed under Mus musculus [8] and in the assay with Mus musculus [9] was Active. Further, the ED50 came to 2.83 µmol/kg in the assay with Mus musculus [1], 0.045 nmol in the assay on Mus musculus [3], 0.03 nmol with Mus musculus [10] and 0.014 nmol in the assay with Mus musculus [4]. Also, the pKd in assay [11] was 7.68; in assay [12], 7.98. For the same compound, the result in the assay filed under Mus musculus [13] was inactive.
Regarding `O=C1CC[C@@]2(O)[C@H]3Cc4ccc(O)c5c4[C@@]2(CCN3CC2CC2)[C@H]1O5` [NALTREXONE], the Activity in the assay with Mus musculus [14] was 33%.
In the case of `Oc1ccc2c3c1O[C@H]1c4[nH]c5ccccc5c4C[C@@]4(O)[C@@H](C2)N(CC2CC2)CC[C@]314` [NALTRINDOLE], in the assay listed under Mus musculus [15], the Activity worked out at 10%.
In the case of `Oc1ccc2c3c1O[C@H]1c4[nH]c5c(c4C[C@@]4(O)[C@@H](C2)N(CC2CC2)CC[C@]314)C[C@@]1(O)[C@H]2Cc3ccc(O)c4c3[C@@]1(CCN2CC1CC1)[C@H]5O4` [NORBINALTORPHIMINE], the ED50 with Mus musculus [16] worked out at 1.55 nmol; in the assay on Mus musculus [17] it was 0.46 nmol.
